One series addresses T1, Adenosine receptor A1 (Homo sapiens, UniProt P30542).
T1 sequence (P30542 whole entry): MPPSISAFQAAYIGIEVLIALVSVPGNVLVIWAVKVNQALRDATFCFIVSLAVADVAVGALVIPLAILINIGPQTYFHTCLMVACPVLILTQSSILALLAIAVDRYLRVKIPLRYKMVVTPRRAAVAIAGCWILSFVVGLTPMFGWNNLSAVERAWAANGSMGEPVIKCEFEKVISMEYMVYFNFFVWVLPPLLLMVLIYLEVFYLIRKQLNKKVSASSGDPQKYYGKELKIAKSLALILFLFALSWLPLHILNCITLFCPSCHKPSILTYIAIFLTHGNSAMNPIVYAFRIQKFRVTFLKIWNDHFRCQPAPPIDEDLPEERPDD
The series is described as follows: Displacement of [3H]CCPA from human adenosine A1 receptor expressed in CHO cell membranes by radioligand competition assay. Summed up:
(§1)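 Membranes from stably transfected CHO cells were made by 1000 g, then 100 000g spins. hA1 used 1.0 nM [³H]CCPA in 50 mM Tris/HCl pH 7.4. hA3 used 1.0 nM [³H]HEMADO in 50 mM Tris/HCl, 10 mM MgCl2, 1 mM EDTA, pH 8.25. Ki from competition curves, each concentration tested three to five times in triplicate, mean ± S.E.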

In series [1] the target is T2, Adenosine receptor A2a (Homo sapiens, UniProt P29274). Put plainly: Displacement of [3H]NECA from human adenosine A2A receptor expressed in CHO cell membranes by radioligand competition assay.
T2 sequence (P29274 whole entry): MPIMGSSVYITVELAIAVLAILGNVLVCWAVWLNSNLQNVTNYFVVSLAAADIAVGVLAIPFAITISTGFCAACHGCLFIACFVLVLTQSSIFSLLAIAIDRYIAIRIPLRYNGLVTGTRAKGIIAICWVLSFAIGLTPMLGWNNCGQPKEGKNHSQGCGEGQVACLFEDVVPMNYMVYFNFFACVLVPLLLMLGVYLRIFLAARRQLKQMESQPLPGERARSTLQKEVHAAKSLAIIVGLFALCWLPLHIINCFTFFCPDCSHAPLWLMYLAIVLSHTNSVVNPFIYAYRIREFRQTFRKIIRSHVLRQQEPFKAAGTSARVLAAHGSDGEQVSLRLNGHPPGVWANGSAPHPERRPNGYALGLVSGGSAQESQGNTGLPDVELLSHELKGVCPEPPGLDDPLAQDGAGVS
A further series deals with T3, Adenosine receptor A3 (Homo sapiens, UniProt P0DMS8).
T3 sequence (P0DMS8 whole entry): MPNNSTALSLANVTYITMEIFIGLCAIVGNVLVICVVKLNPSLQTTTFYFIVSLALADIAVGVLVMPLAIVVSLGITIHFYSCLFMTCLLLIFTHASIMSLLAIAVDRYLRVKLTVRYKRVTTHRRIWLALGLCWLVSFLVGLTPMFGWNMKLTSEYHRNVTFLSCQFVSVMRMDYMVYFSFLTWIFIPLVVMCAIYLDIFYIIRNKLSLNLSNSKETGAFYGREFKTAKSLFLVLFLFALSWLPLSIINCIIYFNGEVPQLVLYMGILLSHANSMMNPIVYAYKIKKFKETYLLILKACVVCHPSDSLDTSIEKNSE
Put plainly: Displacement of [3H]HEMADO from human adenosine A3 receptor expressed in CHO cell membranes by radioligand competition assay. In a few lines: as §1

Another series concerns the target T4, Adenosine receptor A2b (Homo sapiens, UniProt P29275).
T4 sequence (P29275 whole entry): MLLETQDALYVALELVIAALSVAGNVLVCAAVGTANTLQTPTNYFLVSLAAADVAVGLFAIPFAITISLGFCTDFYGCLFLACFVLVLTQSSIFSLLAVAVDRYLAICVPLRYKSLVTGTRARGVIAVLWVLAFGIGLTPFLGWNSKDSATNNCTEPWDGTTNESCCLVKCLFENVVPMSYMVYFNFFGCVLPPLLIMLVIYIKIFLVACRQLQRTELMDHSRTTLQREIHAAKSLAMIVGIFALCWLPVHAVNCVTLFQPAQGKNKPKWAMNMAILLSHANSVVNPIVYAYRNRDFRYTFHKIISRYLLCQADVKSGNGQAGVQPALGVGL
Put plainly: Antagonist activity at human adenosine A2B receptor expressed in CHO cells assessed as inhibition of NECA-stimulated adenylyl cyclase activity by Glo-sensor cAMP assay. The series is classed as functional, cell-based. In a few lines: (§2)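 CHO cells stably expressing hA2A or hA2B AR and transiently the GloSensor cAMP biosensor. Cells were equilibrated 2 h at rt in CO2-independent medium with 3% v/v GloSensor reagent and 10% FBS. Compounds at graded concentrations were tested against NECA-induced cAMP rise; luminescence as % of maximal RLU. IC50 from nonlinear regression. Three to five runs in triplicate, mean ± S.E.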
(In general: Cyclic AMP is a second messenger, typically raised through Gs and lowered through Gi signalling.)

Series [2] concerns the target T2, Adenosine receptor A2a. Put plainly: Antagonist activity at human adenosine A2A receptor expressed in CHO cells assessed as inhibition of NECA-stimulated adenylyl cyclase activity by Glo-sensor cAMP assay. The series is classed as functional, cell-based. In a few lines: as §2
Series [3] concerns Microglia. The series is described as follows: Neuroprotective activity against 10 uM Oxaliplatin-induced neurotoxicity in Sprague-Dawley rat microglia assessed as cell viability at 10 uM incubated fro 24 hrs by MTT assay (reference value: 33.2 +/- 1.3%). The series is classed as functional.
Series [4] relates to Microglia. The series is described as follows: Neuroprotective activity against 30 uM Oxaliplatin-induced neurotoxicity in Sprague-Dawley rat microglia assessed as cell viability at 10 uM incubated fro 24 hrs by MTT assay (reference value: 19.1 +/- 0.8%). The series is classed as functional. For orientation: Formazan colour is commonly taken as a measure of viable cells.
Series [5] has as its system Microglia. Put plainly: Antioxidant activity in Sprague-Dawley rat microglia assessed as suppression of oxaliplatin-dependent increase in superoxide dismutase-inhibitable superoxide anion generation at 10 uM incubated for 4 hrs in presence of oxaliplatin by spectrophotometry based cytochrome c assay. The series is classed as functional, cell-based. Summed up:
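Primary neonatal (P1–P3) Sprague–Dawley rat cortical microglia (95–98% Iba1-positive), grown to confluence at 5×10⁵/well. Cells incubated 4 h at 37 °C in serum-free DMEM with cytochrome c (1 mg/ml), ± 100 µM oxaliplatin, ± compounds at 10 µM. Absorbance at 550 nm, minus the value with bovine SOD (300 mU/ml). O2•− calculated with ε 2.1×10⁴ M⁻¹ cm⁻¹, as µM/mg protein/4 h. Three experiments, mean ± SEM.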

Series [6] relates to Microglia. The series is described as follows: Antioxidant activity in Sprague-Dawley rat microglia assessed as suppression of oxaliplatin-induced reduction in catalase activity at 10 uM incubated for 24 hrs in presence of oxaliplatin by Amplex red dye based assay. The series is classed as functional, cell-based. Summed up: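 Primary rat microglia (5·10⁵ cells/well) exposed 24 h to oxaliplatin 10 µM ± compounds at 10 µM. Cells washed, scraped in PBS, freeze-thawed and spun 13,000×g for 10 min at 4 °C. Catalase read in the supernatant with an Amplex Red kit, normalised to BCA protein; untreated control set to 100%. Three experiments, mean ± SEM.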

For series [7], the system named is Mus musculus. The series is described as follows: Analgesic activity in CD1 albino mouse model of oxaliplatin-induced neuropathy hypersensitivity assessed as increase pain threshold at 10 to 30 mg/kg, po dosed from day 14 post oxaliplatin challenge and measured after 15 to 45 mins post dose by cold plate test. The series is classed as functional, organism-based. In a few lines:
(§3)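 Male CD-1 mice (22–25 g) given oxaliplatin 2.4 mg kg⁻¹ i.p. in 5% glucose on days 1-2, 5-9 and 12-14; controls got vehicle. On day 14, compounds suspended in 1% carboxymethylcellulose were given once p.o. Cold plate held at 4 °C ± 1 °C; latency to first hind-paw licking/lifting recorded, 60 s cut-off. Mean ± SEM, two experimental sets; one-way ANOVA with Bonferroni.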

For series [8], the target named is Adenosine receptor A2a (Rattus norvegicus, UniProt P30543). Put plainly: Displacement of [3H]NECA from rat adenosine A2A receptor expressed in CHO cell membranes by radioligand competition assay. In general terms: Displacement assays read how much labelled ligand stays bound in the presence of the test substance.
Chain of Adenosine receptor A2a (Rattus norvegicus, UniProt P30543) (P30543 whole entry): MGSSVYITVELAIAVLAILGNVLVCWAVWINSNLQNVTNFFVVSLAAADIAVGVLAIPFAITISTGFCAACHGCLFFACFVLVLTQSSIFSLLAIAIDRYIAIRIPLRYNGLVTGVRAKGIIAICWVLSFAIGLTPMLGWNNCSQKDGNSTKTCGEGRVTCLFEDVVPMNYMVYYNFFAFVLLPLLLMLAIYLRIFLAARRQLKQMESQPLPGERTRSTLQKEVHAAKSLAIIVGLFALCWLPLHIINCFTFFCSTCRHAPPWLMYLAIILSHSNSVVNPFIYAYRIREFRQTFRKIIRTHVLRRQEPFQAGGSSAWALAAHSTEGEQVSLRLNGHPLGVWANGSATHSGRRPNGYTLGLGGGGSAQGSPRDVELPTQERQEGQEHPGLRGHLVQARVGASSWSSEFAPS
A short description of series [9]: Half life in 50 mM Tris buffer. The series is classed as physicochemical. Summed up: (§4)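 Compounds incubated at 37 °C in 50 mM Tris buffer pH 7.4 or in pooled healthy-volunteer human plasma (stored -80 °C). Concentration followed over time by LC-MS/MS; t1/2 taken from the decay rate of ln(concentration) versus time. Half-lives above 240 min cannot be resolved and are given as ≥240. Ketoprofen ethyl ester served as plasma-activity reference.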

Series [10] is described as follows: Half life in human plasma. The series is classed as ADME, cell-free. Summed up: as §4
The subject of series [11] is Mus musculus. Put plainly: Analgesic activity in CD1 albino mouse model of oxaliplatin-induced neuropathy hypersensitivity assessed as increase pain threshold at 4 mg/kg, po dosed from day 14 post oxaliplatin challenge and measured up to 90 mins post dose by cold plate test. The series is classed as functional, organism-based. In a few lines:
as §3

Series [12] deals with Mus musculus. Put plainly: Analgesic activity in CD1 albino mouse model of oxaliplatin-induced neuropathy hypersensitivity assessed as increase pain threshold at 40 mg/kg, po dosed from day 14 post oxaliplatin challenge and measured up to 90 mins post dose by cold plate test. The series is classed as functional, organism-based. Summed up:
as §3

Series [13] has as its system Mus musculus. The series is described as follows: Analgesic activity in CD1 albino mouse model of oxaliplatin-induced neuropathy hypersensitivity assessed as increase pain threshold at 0.03 mg/kg, po dosed from day 14 post oxaliplatin challenge and measured after 30 to 60 mins post dose by cold plate test. The series is classed as functional, organism-based. In a few lines:
as §3

The subject of series [14] is Mus musculus. The series is described as follows: Analgesic activity in CD1 albino mouse model of oxaliplatin-induced neuropathy hypersensitivity assessed as increase pain threshold at 1 to 10 mg/kg, po dosed from day 14 post oxaliplatin challenge and measured after 30 to 60 mins post dose by cold plate test. The series is classed as functional, organism-based. Summed up: as §3

The source made the active and inactive calls. Some results are limits rather than exact numbers.

Consider `CC(C)(C)c1cc(C(=O)NCCC(=O)Nc2ccc(-c3cn4c(=O)n(-c5ccccc5)nc4c(N)n3)cc2)cc(C(C)(C)C)c1O`, for which the Ki at Adenosine receptor A1 was over 30000 nM; at Adenosine receptor A2a [1], 54.5 nM; on Adenosine receptor A3, over 30000 nM; at Adenosine receptor A2a [8], 86 nM. Also, the IC50 is over 30000 nM at Adenosine receptor A2b and 263 nM at Adenosine receptor A2a [2]. Besides, the Activity worked out at 43.5% in the series with Microglia [3] and 30.6% with Microglia [4]. The outcome with Microglia [5], with Microglia [6] and in the series with Mus musculus [7] was Active. Besides, the half-life in [9] and in series [10] was at least 4 h in each case.

Regarding `O=C(O)CCCCC1CCSS1` (centres undefined), the result with Mus musculus [11] and with Mus musculus [12] was inactive.

On to `Nc1nc(-c2ccc(OCCNC(=O)CCCCC3CCSS3)cc2)cn2c(=O)n(-c3ccccc3)nc12` (centres undefined), for which the Ki at Adenosine receptor A1 stood at 379 nM; at Adenosine receptor A2a [1], 2.4 nM; at Adenosine receptor A3, 4100 nM; at Adenosine receptor A2a [8], 9 nM. The results for the IC50 on Adenosine receptor A2b and at Adenosine receptor A2a [2] were over 30000 nM and 116 nM, respectively. Besides, the Activity in the series with Microglia [3] is 54.5%; in the series on Microglia [4], 34.2%; in the series on Mus musculus [14], “Dose-dependent effect”. Besides, the result in the series with Microglia [5], in the series with Microglia [6] and with Mus musculus [13] was Active. Besides, the half-life in series [9] and in [10] was at least 4 h throughout.

In general, Ki refers to a dissociation constant, usually derived from enzyme kinetics or from competition with a known ligand. Low values mean a stronger hold on the target, high ones a looser hold on the target. By IC50 is commonly meant the point on the concentration scale where inhibition reaches its midpoint. As usually defined, the half-life is the time in which the quantity being followed falls by half. Lower therefore signals rapid decline.

The record behind these values is ChEMBL document CHEMBL4321802, “Antioxidant-Conjugated 1,2,4-Triazolo[4,3-a]pyrazin-3-one Derivatives: Highly Potent and Selective Human A2A Adenosine Receptor Antagonists Possessing Protective Efficacy in Neuropathic Pain” (J Med Chem, 2019).
